FGF22 binding: binders of human FGF22 protein, primary screen, FGF22 synaptogenesis inhibitor project, biophysical, thermal shift, single point; recombinant FGF22 thermal shift, SYPRO orange fluorescence; percent of sucrose octasulfate shift, DMSO zero; hit rate 1.5% among 340,000; Fibroblast growth factor 22 (Homo sapiens), Q9HCT0; AID 651658, 2012; activity (Tm shift, normalised), % at 9.99 µM;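 active = mean Tm shift, scaled 0 neutral to 100 positive control, at about 1.3% or above, every replicate too, limit read from the data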
697 NFkB inh: inhibitors of PMA/ionomycin-induced NF-kB reporter, 697 cells, primary screen, B-cell NF-kB inhibitor project, cell-based, luminescence, uHTS; hit rate 0.33% among 330,000; inhibition, % at 4 µM; 697 B-cell NF-kB luciferase reporter, 16 h; in the data active = inhibition above about 35%
NR2E3 ag-1: NR2E3 agonists in two-hybrid cells, primary screen, cell-based, luminescence, CHO-S, Gal4-NCOR/VP16-NR2E3; AID 602229, 2012; Photoreceptor-specific nuclear receptor (Homo sapiens), Q9Y5X4; luciferase; inhibition of corepressor binding, % at 3.98 µM; hit rate 0.35% among 360,000;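 active = inhibition above the mean of all tested compounds plus 3 SD, cut at about 70% in these data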;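 note: 0% = DMSO with NR2E3 transfected cells and 100% = cells lacking NR2E3 construct; higher means lower luciferase signal from less NR2E3 corepressor binding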
Target sequence (Q9Y5X4 whole entry, looked up, the tested form may be a part): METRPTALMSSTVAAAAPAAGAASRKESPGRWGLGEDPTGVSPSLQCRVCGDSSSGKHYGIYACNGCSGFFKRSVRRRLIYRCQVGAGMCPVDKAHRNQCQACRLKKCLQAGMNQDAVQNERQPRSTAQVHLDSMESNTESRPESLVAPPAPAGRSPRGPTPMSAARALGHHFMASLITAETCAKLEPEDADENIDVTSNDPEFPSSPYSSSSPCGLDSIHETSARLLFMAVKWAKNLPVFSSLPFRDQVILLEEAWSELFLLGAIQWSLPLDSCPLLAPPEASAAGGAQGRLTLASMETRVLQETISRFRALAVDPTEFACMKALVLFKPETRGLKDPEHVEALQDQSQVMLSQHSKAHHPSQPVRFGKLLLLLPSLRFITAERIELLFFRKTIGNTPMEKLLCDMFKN
miR-122 sensor: miR-122 Renilla sensor signal increase in Huh7, primary screen, miR-122 inhibitor project, cell-based, single point, plate reader. Huh7 miR-122 Renilla luciferase sensor, 48 h; neutral wells = 0, positive control = 100. activation (reporter increase), % at 12.5 µM. hit rate 0.3% among 340,000;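 active = mean replicate activation score at least 90 and every replicate individually at or above 90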;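 note: higher luciferase means less miR-122 activity so hits act as miR-122 inhibitors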
NR2E3 ag-2: inhibitors of NR2E3-RetCOR corepressor binding, primary screen, NR2E3 agonist project, biochemical, TR-FRET, GST-NR2E3, biotin-RetCOR; Photoreceptor-specific nuclear receptor (Homo sapiens), Q9Y5X4; 1536-well; hit rate 0.12% among 320,000; inhibition of corepressor binding, % at 4.78 µM; AID 2300, 2010;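 active = percent inhibition above the cutoff of mean plus 3 SD of all tested compounds, set per screening campaign, cut at about 20% in these data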;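 note: 0% = DMSO wells and 100% = biotin wells as full block of FRET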
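system = GST-tagged NR2E3 plus biotinylated RetCOR corepressor | input = 1.35 nM GST-NR2E3 | also added = 7 nM biotin-RetCOR | schedule = 5 h incubation at 4 °C | measured by = TR-FRET with europium anti-GST and streptavidin-D2, 340 nm excitation | read-out = percent loss of FRET ratio relative to control wells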
Jurkat NFkB inh: inhibitors of induced NF-kB luciferase reporter, primary screen, TCR NF-kB activation inhibitor project, cell-based, luminescence, uHTS; Jurkat, PMA/ionomycin-induced NF-kB luciferase reporter; inhibition, % at 4 µM; hit rate 0.53% among 330,000; in the data active = inhibition above about 50%
Starred values were filed as active, the others as inactive; x = no result shown; [ ] = remark or other dose. Most compounds without a hit are left out; they make up all but 2.2% or so of the library.

SMILES	FGF22 binding	697 NFkB inh	NR2E3 ag-1	miR-122 sensor	NR2E3 ag-2	Jurkat NFkB inh
c1ccc(-n2nnnc2NCCc2c[nH]c3ccccc23)cc1	x	-18	-30	-32	1	-15
COC(=O)c1c(CC[C@@H](CO)NC(=O)N[C@H](Cn2cc(-c3cncn3C)nn2)C(C)C)oc(C(C)=O)c1C(=O)OC	1.6*	x	x	x	x	x
CCN1CCN(CC(O)COC(c2ccccc2)c2ccccc2)CC1 (configuration not stated)	44*	-8	-8	-4	3	1
N#C/C(=C\c1ccc(OCc2ccc(C(=O)O)cc2)cc1)C(=O)NCc1ccccc1	0	12	2	2	-1	6
CCOc1ccc2cc(C3CC(c4ccco4)=NN3S(C)(=O)=O)c(=O)[nH]c2c1 (configuration not stated)	0	5	-19	126*	-1	2
Cc1ccc(NS(=O)(=O)c2c(F)cc(F)c(Cl)c2F)cc1S(=O)(=O)N1CCOCC1	44*	-11	-1	x	x	-8
COc1ccc(-c2nc(N)ncc2-c2csc(C)n2)c(O)c1OC	44*	-9	-7	4	4	-9
Cc1ccc(N/C=C/C(=O)c2ccc(C)cc2)cc1	x	-135	-89	-2	2	-142
CCCc1cc(C(=O)Nc2ccc(C)cc2)no1	0	-49	-66	-2	3	-129
O=C(Nc1ccc(F)cc1)N1C[C@@H]2[C@H](c3ccccc31)[C@@H](CO)N2C(=O)c1cccnc1	x	x	x	14[16.7 µM]	x	x
CCNC(=O)COC(=O)CCC(=O)c1cccs1	0	13	-4	x	1	-5
O=C(Nc1ccc(F)c(Cl)c1)c1ccccc1	1	-47	-161	-2	1	-70
COc1ccc(Cl)cc1C(=O)OCC(=O)c1c(N)n(C)c(=O)n(C)c1=O	0	x	-18	0	x	x
Cc1ccc(NC(=O)CSc2nc3[nH]ncc3c(=O)[nH]2)cc1	44*	12	2	7	-3	-9
COCCN(C(=S)Nc1ccccc1C)C(C)c1ccco1 (configuration not stated)	43*	-31	-2	-4	0	-15
C=CCc1c(C)nc(-c2ccccc2)nc1Nc1ccccc1O	-1	-29	13	x	1	-18
Cc1cc([N+](=O)[O-])ccc1NC(=O)C[n+]1ccc(N(C)C)cc1	43*	12	-25	-5	-1	-19
CC(/C=N/Nc1ncc(C)c(=O)[nH]1)=C\c1ccccc1	x	-47	-17	x	1	-31
COc1cccc(S(=O)(=O)N(C)C[C@@H]2OCc3cn(nn3)CCCC(=O)N([C@H](C)CO)C[C@@H]2C)c1	x	x	x	-4[16.7 µM]	x	x
CC(C)NC(=O)Nc1ccc2c(c1)C(=O)N([C@H](C)CO)C[C@@H](C)[C@@H](CN(C)C(=O)Nc1cccc3ccccc13)O2	0	x	x	-5[16.7 µM]	x	x
COc1ccc2c(Cl)c(C(=O)NN3CCN(C)CC3)sc2c1	44*	-6	-11	-1	6	-9
C[C@@H]1CN([C@H](C)CO)C(=O)Cc2cc(NS(=O)(=O)c3ccccc3)ccc2O[C@H]1CN(C)S(=O)(=O)c1ccc(F)cc1	0	x	x	5[16.7 µM]	x	x
Cc1ccc(C2CN(C)C3(C(=O)Nc4ccccc43)C23COc2ccccc2C3=O)cc1 (configuration not stated)	x	3	7	295*	-2	-22
